# Screening results from PubChem.
# A selection: hits, their analogues and other compounds. The true share with any hit is near 1.3%.
# Tb MetRS inh = blocks T. brucei methionyl-tRNA synthetase activity. AID 624268. actives 0.4% (n = 360,000). inhibition, % at 11.9 µM. purified T. brucei MetRS, ATP depletion, Kinase-Glo luminescence;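 active = inhibition above a per-plate cutoff of the control wells' mean inhibition plus 3 SD, cut at about 5.5% in these data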;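 also: 0% = DMSO wells median and 100% = median of wells with control inhibitor compound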
#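 Dosing: 11.9 µM single point; system: parasite MetRS enzyme; technique: luminescence of leftover ATP; times: 15 min enzyme-compound preincubation, 2 h reaction, 10 min detection, 25 °C; replicates: each compound tested once; read-out basis: percent inhibition relative to median high and low control wells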
# core dimer inh = HCV core protein dimerization inhibition. actives 0.33% (n = 300,000). inhibition, % at 5 µM. TR-FRET GST/Flag-core106 dimerization, 1536-well;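 active = inhibition above the mean of all tested compounds plus 3 SD, set per screening campaign, cut at about 45% in these data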
#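 Test system: GST/Flag-tagged HCV core106 proteins; Medium: KF-containing HEPES buffer, pH 7.45, DTT, CHAPS, BSA; Times: compound-protein-antibody incubation 4 h at 22.5 °C; Detection: TR-FRET 671 and 617 nm emission; Benchmarks: wells lacking GST-core106 and wells with excess unlabelled core106.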
# NS3 helicase inh = HCV NS3 helicase inhibition | NS3 helicase DNA unwinding, Cy5 molecular beacon fluorescence | actives 0.56% (n = 290,000) | AID 1800 | inhibition, % at 10.9 µM;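 active = inhibition above the mean of all tested compounds plus 3 SD, set per campaign, cut at about 35% in these data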;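 also: 0% = DMSO wells and 100% = thioflavine S control wells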
#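 test system = hepatitis C virus NS3 helicase domain fragment enzyme | reagent = annealed dual-labelled DNA beacon duplex, ATP-started | times = 1 h at 25 °C | detection = Cy5 fluorescence, 0 and 60 min reads | read-out basis = percent inhibition from t60/t0 fluorescence ratio | control set = DMSO and thioflavine S | replication = one well per compound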
# Lipid droplet = hepatic lipid droplet formation modulation; AML12 mouse hepatocytes, oleate lipid droplets, BODIPY imaging; inhibition, % at 6.5 µM; actives 0.4% (n = 240,000);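 active = lipid droplet intensity inhibited by at least 50%, with more than 500 cells counted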
#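 Material: mouse AML12 hepatocyte cell line, fixed after treatment; Timing: compound with oleate, overnight; Technique: high-content imaging of BODIPY-stained droplets and DAPI nuclei; Probe or stimulus: oleate, 100 µM final; Dosing: compound at 6.5 µM only.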
# Tb MetRS conf = Trypanosoma brucei MetRS inhibition confirmed; shares compounds with Tb MetRS inh; T. brucei MetRS enzyme, luminescence (ATP depletion); inhibition, % at 11.9 µM; actives 93% (n = 1,400); AID 624412; in the data active = inhibition above about 7%
# Jurkat tox = Jurkat T cell cytotoxicity for MetRS hits; shares compounds with Tb MetRS inh; actives 12% (n = 1,400); AID 624413; inhibition, % at 8.3 µM; Jurkat cells viability, ATP luminescence; in the data active = inhibition above about 15%;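 also: 0% = vehicle and 100% = reference inhibitor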
# TbMetRS FP orth = inhibits T. brucei methionyl tRNA synthetase in orthogonal FP test; purified T. brucei MetRS, fluorescence polarization; AID 651607; shares compounds with Tb MetRS inh; inhibition, % at 11.9 µM; actives 44% (n = 1,400); in the data active = inhibition above about 17%;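 also: 0% = vehicle wells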
# Numbers without * were called inactive; x = no result given.
SMILES,Tb MetRS inh,core dimer inh,NS3 helicase inh,Lipid droplet,Tb MetRS conf,Jurkat tox,TbMetRS FP orth
Cc1cc(C)cc(C(O)c2ncc(-c3ccccc3F)[nH]2)c1 (stereo not drawn),0.1,x,x,x,x,x,x
Cc1ccc(NC(=O)CCNS(=O)(=O)c2cc(Br)cnc2N)cc1Cl,44.0*,-3.8,-11.5,x,58.4*,7.1,21.5*
O=C(CCc1nc2ccccc2c(=O)[nH]1)OCc1ccccc1F,0.9,-1.4,-1.6,-0.7,x,x,x
COc1ccc(C(=O)NC(=S)NNC(=O)CNC(=O)C2CCCCC2)cc1,-0.3,-1.1,3.2,0.2,x,x,x
O=C(CSc1nc2ccccc2[nH]1)Nc1ccc(F)c(F)c1,36.4*,6.0,-13.8,-12.4,51.0*,0.5,26.0*
C/C=C\C=C/C(=O)Nc1cccc(C2=NOC3(C2)C[C@@H](C(N)=O)N(C(=O)c2ccccc2)C3)c1 (stereo partly drawn),x,20.6,x,x,x,x,x
CCCCNc1nc(NCc2ccccc2)nc2ccccc12,10.2*,x,x,x,22.0*,61.6*,5.0
COC(=O)c1ccc(CSc2nnc(Nc3ccc(C)cc3)s2)o1,7.5*,2.9,-1.2,-7.4,14.1*,0.9,7.9
C#Cc1ccc([C@H]2C=C(C(=O)NCc3nc4ccccc4[nH]3)O[C@@H](OCc3ccc(CO)cc3)C2)cc1,31.7*,29.1,x,x,84.8*,-0.2,68.1*
O=C(COc1nsnc1N1CCOCC1)Nc1ccc(Br)cc1,20.3*,4.2,-6.9,x,43.1*,1.1,25.3*
CCOC(=O)C1=C(CC)Nc2ccccc2N=C1NC(=O)c1cc(C)on1,-0.1,x,x,x,x,x,x
CCc1ccc(NC(=O)c2c(Cl)nc(C)c(Cl)c2C)cc1,0.1,-5.5,-4.5,7.9,x,x,x
CCc1cc(=O)oc2cc(C)cc(OCC(=O)NC(Cc3c[nH]c4ccc(O)cc34)C(=O)O)c12 (stereo not drawn),6.6*,3.6,6.8,x,9.7*,7.5,4.0
CCOC(=O)c1cccc(NS(=O)(=O)c2c(C)[nH]c(C)c2C(=O)N2CCCC2)c1,-0.1,-5.8,-2.2,-19.3,x,x,x
CCOC(=O)C1=C(CC)Nc2ccccc2N=C1NC(=O)Nc1ccc(Cl)c(Cl)c1,37.1*,22.4,5.6,3.6,97.3*,17.3*,117.2*
COc1ccc(NC(=O)CC2C(=O)N(c3ccccc3)C(=O)N2CCc2cccs2)cc1 (stereo not drawn),32.3*,2.1,1.0,-21.9,46.0*,-1.5,23.7*
C[C@@H]1CC2=C(C(=O)OC(C)(C)O2)[C@H](c2ccc(F)cc2)O1,-0.6,x,x,x,x,x,x
Cn1c(COc2ccc(Cl)cc2Cl)nnc1SCC(=O)NCC1CCCO1 (stereo not drawn),6.0*,-9.8,26.9,-0.2,16.6*,-3.2,3.6
Oc1ccc(/C=N/Nc2ccnc3cc(Cl)ccc23)c(O)c1,14.4*,-12.1,-15.6,15.9,21.5*,55.5*,46.5*
CC1(C)C2CCC1(CS(=O)(=O)NCc1ccc(Cl)cc1Cl)C(=O)C2 (stereo not drawn),7.6*,-1.9,1.2,-9.0,20.8*,-0.6,4.4
COC(=O)c1sc(-c2ccc(Cl)cc2)cc1NC(=O)CSCC(=O)O,20.1*,11.0,29.1,2.7,33.2*,-6.9,23.8*
c1ccc(C2Nc3cccc4cccc(c34)N2)cc1,-0.7,3.0,14.8,-8.4,x,x,x
C[C@@H]1C=C(C(=O)NCc2nc3ccccc3[nH]2)O[C@H](OCc2ccc(CO)cc2)C1,69.1*,-3.0,x,-4.5,95.9*,5.8,72.0*
Cc1c(-c2cc(C(=O)O)on2)cnn1C,0.2,0.7,-4.1,12.9,x,x,x
OCCNc1nc(Nc2ccccc2)nc2ccccc12,11.2*,-3.0,-7.3,-21.0,31.1*,-0.8,7.9
SMILES,Tb MetRS inh,core dimer inh,NS3 helicase inh,Lipid droplet,Tb MetRS conf,Jurkat tox,TbMetRS FP orth
COc1cc(CNCc2ccccn2)ccc1OCc1ccc(Cl)cc1Cl,9.9*,-3.8,-87.3,x,17.4*,14.6,12.4
O=C(NCCOc1ccccc1)C1Nc2ccc(OC(F)(F)F)cc2C2C=CCC12 (stereo not drawn),0.3,3.0,x,x,x,x,x
Cc1sc(NC(=O)C2CCCCC2C(=O)O)c(C(N)=O)c1-c1ccccc1 (stereo not drawn),-0.9,-3.6,1.1,x,x,x,x
CCOC(=O)CNC(=O)N1CCC(CCC(=O)N(C)Cc2ccccc2)CC1,5.7*,-0.6,5.6,-15.2,2.9,-6.6,-2.9
O=C(c1ccc(Cl)cc1)c1c[nH]c(C(=O)NNc2cccc(Cl)n2)c1,22.1*,5.8,10.1,6.0,28.3*,-7.4,14.2
Cc1nc2ccccc2n(CC(=O)Nc2cc(Cl)cc(Cl)c2)c1=O,5.8*,5.0,0.2,5.4,11.0*,-4.0,6.8
CC(=O)Oc1ccc(/C=C(\NC(=O)c2cccc(Br)c2)C(=O)Nc2ccc(C(=O)O)cc2)cc1,6.2*,1.3,x,x,12.0*,-2.0,10.2
CCNC(=S)NNC(=O)c1ccc(=O)n(Cc2ccccc2)c1,22.5*,-1.6,10.2,2.8,37.2*,1.1,21.5*
CC1CCCN(CCCOc2ccc(Br)cc2Cl)C1 (stereo not drawn),16.7*,-1.6,-6.8,-29.1,29.7*,22.9*,10.7
COc1ccc(/C=N\NC(=O)c2ccc(F)cc2)cc1COc1cc(F)ccc1[N+](=O)[O-],-0.3,x,-11.0,-6.1,x,x,x
COc1ccc(-n2c(SCC(=O)Nc3ccc(Cl)cc3)nc(O)c(Cc3ccccc3)c2=O)cc1,47.5*,12.6,-12.2,2.0,69.9*,-9.9,34.6*
Nc1ncnc(N2CCc3ccccc32)c1[N+](=O)[O-],-0.5,-0.8,-1.9,0.6,x,x,x
COC(=O)CSc1nc2ncc(Cl)cc2[nH]1,0.0,1.0,3.7,16.3,x,x,x
O=C(Nc1ccccc1)c1ccc(=O)n(Cc2cccc(Cl)c2)c1,42.6*,7.9,-5.1,-44.3,57.7*,6.0,27.8*
CCCC1=NN(C(=O)Cc2ccc(OC)c(OC)c2)C(O)(C(F)(F)F)C1 (stereo not drawn),0.3,-0.9,6.0,6.8,x,x,x
COc1ccc(CN=C2Nc3ccccc3CS2)cc1,7.7*,2.2,-11.4,x,24.7*,4.1,2.7
COc1ccccc1/C=C/C=C1N=C(/C=C/c2ccc(Cl)cc2)OC/1=O,-0.6,42.9,9.3,-43.2,x,x,x
COc1ncnc2c1ncn2CCCNC1CCN(Cc2ccccc2)CC1,-1.0,x,x,x,x,x,x
COc1ccc(S(=O)(=O)Nc2cccc(-c3ccc4nncn4n3)c2)c(OC)c1,0.6,-0.9,x,x,x,x,x
O=C(NNc1cc(Cl)cc(Cl)c1)c1cccs1,25.0*,-4.2,-4.0,-4.8,56.3*,-3.1,30.0*
CCn1c(-c2csc3c2CCC(C)C3)n[nH]c1=S (stereo not drawn),0.1,-4.6,-0.3,5.7,x,x,x
Cc1ccccc1OCc1nnc(SC(C)C(=O)O)n1-c1ccccc1 (stereo not drawn),0.0,x,x,x,x,x,x
COCCNC(=O)C1C(=O)Nc2ccccc2C(=O)N1Cc1ccccc1 (stereo not drawn),0.0,x,x,x,x,x,x
Cn1c(=O)c2cc(NC(=S)NCc3ccccc3F)ccc2n1Cc1ccccc1,0.7,x,x,x,x,x,x
O=C(c1cccc(S(=O)(=O)N2CCOCC2)c1)N1CCN(c2ncccn2)CC1,-0.3,x,x,x,x,x,x
Cc1cc(O)c(-c2cc(C(=O)NCCc3ccc(S(N)(=O)=O)cc3)[nH]n2)cc1C,-0.4,2.4,-4.7,-2.1,x,x,x
